From ChEMBL document CHEMBL4145619, “Computer-Assisted Discovery of Retinoid X Receptor Modulating Natural Products and Isofunctional Mimetics” (J Med Chem, 2018) come the findings set out here.

Holding throughout (format): cell-based
The test system of one data set is HepG2. The data set is described as follows: Cytotoxicity against human HepG2 cells assessed as reduction in cell viability up to 100 uM after 48 hrs by WST1 assay. To be noted: hepg2, 48 h. In general terms: Tetrazolium assays rely on reduction of a dye to a coloured formazan, in cell work by metabolically active cells.
Data set [1] concerns the target T1, Retinoic acid receptor RXR-alpha (Homo sapiens) (UniProt P19793).
T1 sequence (whole entry): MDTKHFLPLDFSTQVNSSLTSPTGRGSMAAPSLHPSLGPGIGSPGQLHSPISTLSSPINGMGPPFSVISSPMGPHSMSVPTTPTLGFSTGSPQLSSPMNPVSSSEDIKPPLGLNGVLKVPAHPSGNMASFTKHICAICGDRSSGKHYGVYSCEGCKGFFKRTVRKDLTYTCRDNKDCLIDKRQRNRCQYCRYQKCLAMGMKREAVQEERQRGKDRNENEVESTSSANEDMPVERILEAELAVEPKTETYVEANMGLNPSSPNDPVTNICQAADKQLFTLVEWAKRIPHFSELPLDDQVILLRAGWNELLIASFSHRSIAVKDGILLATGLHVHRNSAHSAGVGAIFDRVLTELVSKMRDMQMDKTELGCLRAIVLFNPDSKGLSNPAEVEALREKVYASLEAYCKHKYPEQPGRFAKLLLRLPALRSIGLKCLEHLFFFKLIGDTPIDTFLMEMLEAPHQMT
The data set is described as follows: Transactivation of human Gal4-fused RXRalpha LBD expressed in HEK293T cells at 30 uM after 12 to 14 hrs by dual-glo luciferase assay. Put shortly: (§1)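 Single-concentration selectivity profiling in Gal4-hybrid reporter gene assays in HEK293T cells. Each nuclear receptor construct (RAR, PPAR, LXR, FXR, CAR, VDR, PXR, RXR) was tested at 30 μM.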

Data set [2] has as its target T2, Nuclear receptor subfamily 1 group I member 2 (Homo sapiens, UniProt O75469).
T2 sequence (O75469 whole entry): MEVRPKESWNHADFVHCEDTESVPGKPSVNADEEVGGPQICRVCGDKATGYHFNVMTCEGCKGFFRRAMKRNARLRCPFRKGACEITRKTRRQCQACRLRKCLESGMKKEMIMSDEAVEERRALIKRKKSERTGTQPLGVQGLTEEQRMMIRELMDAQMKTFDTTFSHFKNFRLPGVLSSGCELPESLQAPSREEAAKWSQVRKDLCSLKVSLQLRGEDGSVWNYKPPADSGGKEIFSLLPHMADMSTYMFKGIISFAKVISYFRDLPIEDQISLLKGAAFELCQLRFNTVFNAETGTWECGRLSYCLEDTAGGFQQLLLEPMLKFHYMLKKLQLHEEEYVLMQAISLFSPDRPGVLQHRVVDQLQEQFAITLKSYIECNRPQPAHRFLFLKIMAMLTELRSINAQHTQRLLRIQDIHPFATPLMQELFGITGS
The data set is described as follows: Transactivation of human Gal4-fused PXR LBD expressed in HEK293T cells at 30 uM after 12 to 14 hrs by dual-glo luciferase assay. Put shortly: as §1

Data set [3] deals with T3, Bile acid receptor (Homo sapiens) (UniProt Q96RI1).
T3 sequence (whole entry): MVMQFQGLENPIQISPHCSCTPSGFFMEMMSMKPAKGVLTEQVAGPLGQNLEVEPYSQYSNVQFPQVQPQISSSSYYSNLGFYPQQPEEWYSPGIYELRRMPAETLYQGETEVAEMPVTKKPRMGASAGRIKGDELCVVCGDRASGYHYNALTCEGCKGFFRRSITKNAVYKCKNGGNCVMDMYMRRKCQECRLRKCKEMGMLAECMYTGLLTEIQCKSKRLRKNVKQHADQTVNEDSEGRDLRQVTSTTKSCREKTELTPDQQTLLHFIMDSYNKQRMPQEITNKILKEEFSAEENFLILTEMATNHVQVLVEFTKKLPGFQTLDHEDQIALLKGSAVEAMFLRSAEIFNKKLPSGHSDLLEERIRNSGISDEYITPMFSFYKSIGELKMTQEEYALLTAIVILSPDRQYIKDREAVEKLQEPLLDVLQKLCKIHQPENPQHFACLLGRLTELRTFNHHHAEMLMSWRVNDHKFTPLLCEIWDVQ
The data set is described as follows: Transactivation of human Gal4-fused FXR LBD expressed in HEK293T cells at 30 uM after 12 to 14 hrs by dual-glo luciferase assay. Put shortly:
as §1

For data set [4], the target named is T4, Retinoic acid receptor gamma (Homo sapiens) (UniProt P13631).
T4 sequence (whole entry): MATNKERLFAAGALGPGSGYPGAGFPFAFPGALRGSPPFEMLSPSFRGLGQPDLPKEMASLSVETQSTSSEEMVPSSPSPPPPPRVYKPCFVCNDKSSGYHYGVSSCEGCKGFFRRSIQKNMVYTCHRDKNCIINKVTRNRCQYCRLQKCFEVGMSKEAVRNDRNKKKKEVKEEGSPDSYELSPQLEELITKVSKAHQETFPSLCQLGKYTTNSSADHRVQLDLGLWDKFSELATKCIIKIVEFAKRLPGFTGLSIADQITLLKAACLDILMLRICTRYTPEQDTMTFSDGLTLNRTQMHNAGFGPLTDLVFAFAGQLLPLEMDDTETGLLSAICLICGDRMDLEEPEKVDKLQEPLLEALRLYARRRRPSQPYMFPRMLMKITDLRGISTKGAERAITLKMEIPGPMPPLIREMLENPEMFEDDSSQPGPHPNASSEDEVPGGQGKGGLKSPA
The data set is described as follows: Transactivation of human Gal4-fused RARgamma LBD expressed in HEK293T cells at 30 uM after 12 to 14 hrs by dual-glo luciferase assay. The essentials: as §1

The target in data set [5] is T5, Oxysterols receptor LXR-alpha (Homo sapiens) (UniProt Q13133).
T5 sequence (whole entry): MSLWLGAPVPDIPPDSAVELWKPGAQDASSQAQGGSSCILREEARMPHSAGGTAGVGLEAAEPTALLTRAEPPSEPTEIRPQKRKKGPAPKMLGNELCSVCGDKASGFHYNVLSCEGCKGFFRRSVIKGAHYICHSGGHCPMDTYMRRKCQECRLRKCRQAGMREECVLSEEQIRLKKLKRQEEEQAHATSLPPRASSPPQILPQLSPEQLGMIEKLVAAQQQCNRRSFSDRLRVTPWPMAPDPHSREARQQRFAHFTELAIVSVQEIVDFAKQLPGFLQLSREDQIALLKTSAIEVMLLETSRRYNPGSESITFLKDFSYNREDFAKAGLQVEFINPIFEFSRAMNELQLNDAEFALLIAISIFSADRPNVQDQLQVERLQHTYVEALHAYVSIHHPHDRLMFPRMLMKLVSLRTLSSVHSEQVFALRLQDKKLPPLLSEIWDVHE
The data set is described as follows: Transactivation of human Gal4-fused LXRalpha LBD expressed in HEK293T cells at 30 uM after 12 to 14 hrs by dual-glo luciferase assay. The essentials:
as §1

Activity calls are given as the source filed them. The calls are words filed in the database; no cut-off is given here.

As for `CC1=C2[C@H](/C=C(\C)C(=O)O)CC[C@@H](C)[C@H]2CC1` [VALERENIC ACID], the Activity entry in the data set with HepG2 is “Non-Toxic”; in data set [2] it was “Not Active”. Also, the outcome in data set [1] was Active. The outcome in data set [3], in data set [4] and in data set [5] was inactive.
